Experimental data taken from ChEMBL document CHEMBL4330168, “Monomeric and Dimeric Cytotoxic Guaianolide-Type Sesquiterpenoids from the Aerial Parts of Chrysanthemum indicum” (J Nat Prod, 2019).
pIC50: −log10 of the molar value.

Experiments:
Type in all cases: functional, cell-based
[1] = test system: SUNE1; experiment: Cytotoxicity against human SUNE1 cells after 48 hrs by MTT assay; settings: SUNE1, 48 h
Procedure, shortened: (§1)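 Growth inhibition in nasopharyngeal carcinoma lines (CNE1, CNE2, HONE-1, SUNE-1) and HT-29 colon cells. IC50 values are the mean ± SD of three experiments, with cisplatin as positive control.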

[2] = test system: CNE; experiment: Cytotoxicity against human CNE1 cells after 48 hrs by MTT assay; procedure, shortened: as §1
[3] = test system: CNE-2; experiment: Cytotoxicity against human CNE2 cells after 48 hrs by MTT assay; settings: CNE-2, 48 h; procedure, shortened: as §1
[4] = test system: HT-29; experiment: Cytotoxicity against human HT-29 cells after 48 hrs by MTT assay; settings: HT-29, 48 h; procedure, shortened: as §1
[5] = test system: HONE1 cell line; experiment: Cytotoxicity against human HONE1 cells after 48 hrs by MTT assay; settings: HONE1, 48 h; procedure, shortened: as §1

Measured: pIC50

C/C=C(\C)C(=O)O[C@H]1C[C@@](C)(O)[C@@H]2CC(=O)C(C)=C2[C@H]2OC(=O)[C@@H](C)[C@H]12
< 5.00: all assays above

C=C1C(=O)O[C@@H]2[C@@H]3[C@@]4(C=C[C@@]3(C)[C@]3(C4)C(=O)O[C@@H]4[C@H]5C(C)=CC[C@H]5[C@](C)(O)C[C@H](OC(=O)/C(C)=C/C)[C@H]43)[C@](C)(O)CC[C@@H]12
< 5.00: all assays above

C=C1C(=O)O[C@@H]2[C@@H]3[C@@]4(C=C[C@@]3(C)[C@]3(C4)C(=O)O[C@@H]4[C@H]5C(C)=CC[C@H]5[C@](C)(O)C[C@H](OC(C)=O)[C@H]43)[C@](C)(O)CC[C@@H]12
< 5.00: all assays above

C/C=C(\C)C(=O)O[C@H]1C[C@@](C)(O)[C@@H]2CC=C(C)[C@@H]2[C@H]2OC(=O)[C@H](C)[C@@H]21
< 5.00: all assays above

CC1=CC[C@@H]2[C@H]1[C@H]1OC(=O)[C@@H](C)[C@@H]1[C@H](O)C[C@@]2(C)O
< 5.00: all assays above
